Measured values collected from several papers.
Protocols differ between the studies behind these lines.
Mode: inhibitor
SLCO1B3 M233I: Solute carrier organic anion transporter family member 1B3 (SLCO1B3, Homo sapiens, UniProt Q9NPD5, M233I)
HDAC4: Histone deacetylase 4 (HDAC4, Homo sapiens, UniProt P56524)
VCP: Transitional endoplasmic reticulum ATPase (VCP, Homo sapiens, UniProt P55072)
P4HB: Protein disulfide-isomerase (P4HB, Homo sapiens, UniProt P07237)
BLK: Tyrosine-protein kinase Blk (BLK, Homo sapiens, UniProt P51451)
SLC2A9: Solute carrier family 2, facilitated glucose transporter member 9 (SLC2A9, Homo sapiens, UniProt Q9NRM0)

SMILES	target	test	conditions	IC50
CC(C)n1c(/C=C/C(O)CC(O)CC(=O)O)c(-c2ccc(F)cc2)c2ccccc21 (centres unmarked)	SLCO1B3 M233I	transporter uptake, radiometric	2 min	11 µM
O=C(NO)c1ccc(Cn2cnc3c(Nc4cccc([N+](=O)[O-])c4)ncnc32)cc1	HDAC4	enzyme activity	–	0.531 µM
COc1ccc(N(Cc2nc(-c3ccc(F)cc3)cs2)C(=O)CCCCCC(=O)NO)cc1	HDAC4	enzyme activity	–	> 10 µM
Cc1c(C(N)=O)c2ccccc2n1-c1nc2c(c(NCc3ccccc3)n1)CCCN2	VCP	enzyme activity, ADP detection	–	0.393 µM
O=C(O[C@@H]1[C@@H](O)[C@H](Oc2cc(O)c3c(c2)O[C@H](c2ccccc2)CC3=O)O[C@@H]2COC(=O)c3cc(O)c(O)c(O)c3-c3c(cc(O)c(O)c3O)C(=O)O[C@@H]12)c1cc(O)c(O)c(O)c1	P4HB	enzyme activity, fluorescence	–	1.5 µM
Oc1ccc(-c2nc(-c3ccncc3)c(-c3ccc(F)cc3)[nH]2)cc1	Tau-tubulin kinase 2 (TTBK2, Homo sapiens, UniProt Q6IQ55)	enzyme activity	–	3.62 µM
COc1ccc(N(Cc2csc(-c3ccc(C)cc3)n2)C(=O)CCCCCC(=O)NO)cc1	HDAC4	enzyme activity	–	> 10 µM
Cc1cc2c(C(=O)O)cccc2n1-c1nc2c(c(NCc3ccccc3)n1)CCCN2	VCP	enzyme activity, ADP detection	–	0.032 µM
C[C@H]1CN(C2COC2)CCN1c1ccc(Nc2cc(-c3ccnc(N4CCn5c(cc6c5CC(C)(C)C6)C4=O)c3CO)cn(C)c2=O)nc1	BLK	enzyme activity	–	> 5 µM
Cc1cc2c(C(N)=O)cncc2n1-c1nc2c(c(NCc3ccccc3)n1)CCCN2	VCP	enzyme activity, ADP detection	–	0.082 µM
CCc1oc2ccccc2c1C(=O)c1cc(Br)c(O)c(Br)c1	SLC2A9	transporter uptake	oocytes	87.6 µM
Cc1cc2c(C(N)=O)cccc2n1-c1nc2c(c(NCc3cccnc3)n1)CCCN2	VCP	enzyme activity, ADP detection	–	0.115 µM
CN(Cc1cnc2nc(N)nc(N)c2n1)c1ccc(C(=O)N[C@@H](CCC(=O)O)C(=O)O)cc1	Solute carrier organic anion transporter family member 1B3 (SLCO1B3, Homo sapiens, UniProt Q9NPD5)	transporter uptake, radiometric	2 min	0.498 µM
CONC(=O)Cc1c(C)n(-c2nc3c(c(NCc4ccccc4)n2)CCCN3)c2ccccc12	VCP	enzyme activity, ADP detection	–	0.177 µM
CC1(C)NC(=O)N(c2ccc([N+](=O)[O-])c(C(F)(F)F)c2)C1=O	Aldo-keto reductase family 1 member C3 (AKR1C3, Homo sapiens, UniProt P42330)	enzyme activity	–	5 µM
CONC(=O)c1cccc2c1cc(C)n2-c1nc2c(c(NCc3ccccc3)n1)CCCN2	VCP	enzyme activity, ADP detection	–	0.026 µM
CC#CC(=O)N1CCC[C@H]1c1nc(-c2ccc(C(=O)Nc3ccccn3)cc2)c2c(N)nccn12	BLK	enzyme activity	–	4.22 µM
O=c1c(O)cc([C@H]2Oc3cc(O)cc(O)c3C[C@H]2O)cc2c([C@H]3Oc4cc(O)cc(O)c4C[C@H]3O)cc(O)c(O)c12	P4HB	enzyme activity, fluorescence	–	> 500 µM
COc1cccc2c1C(=O)c1c(O)c3c(c(O)c1C2=O)C[C@@](O)(C(=O)CO)C[C@@H]3O[C@H]1C[C@H](N)[C@H](O)[C@H](C)O1	SLCO1B3 M233I	transporter uptake, radiometric	2 min	> 100 µM
Cc1cc2c(C(N)=O)cccc2n1-c1nc2c(c(NCc3cccc(O)c3)n1)CCCN2	VCP	enzyme activity, ADP detection	–	0.014 µM
O=C(O[C@@H]1Cc2c(O)cc(O)cc2O[C@@H]1c1cc(O)c(O)c(O)c1)c1cc(O)c(O)c(O)c1	P4HB	enzyme activity, fluorescence	–	243 µM
NC/C(=C\F)COc1cccc(Cn2c(=S)[nH]c(=O)c3[nH]cnc32)c1	Lactoperoxidase (LPO, Bos taurus, UniProt P80025)	enzyme activity	–	7.5 µM
Clc1ccc(Nc2ccncc2)cc1Cl	G/T mismatch-specific thymine DNA glycosylase (TDG, Homo sapiens, UniProt Q13569)	enzyme activity	–	> 99 µM
CCc1oc2cc(F)c(F)cc2c1C(=O)c1cc(Br)c(O)c(Br)c1	SLC2A9	transporter uptake	oocytes	17.4 µM
CC(=O)O[C@H]1C(=O)[C@@]2(C)[C@H]([C@H](OC(=O)c3ccccc3)[C@]3(O)C[C@H](OC(=O)[C@H](O)[C@@H](NC(=O)c4ccccc4)c4ccccc4)C(C)=C1C3(C)C)[C@]1(OC(C)=O)CO[C@@H]1C[C@@H]2O	SLCO1B3 M233I	transporter uptake, radiometric	2 min	> 100 µM
CC#CC(=O)N[C@H]1CCCN(c2c(F)cc(C(N)=O)c3[nH]c(C)c(C)c23)C1	BLK	enzyme activity	–	0.00692 µM
